Source: PubChem (Broad Institute)
IDH1 mut inh = IDH1 R132H (human) inhibition; 0.18% of 70,000 active; inhibition, % at 10 µM; IDH1 R132H reductase, diaphorase/resazurin fluorescence, 60 min; in the data active = inhibition above about 34%; inconclusive = no clear call, values can overlap the other calls; inactive = below about 11%;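 also: 0% = DMSO and 100% = no enzyme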
T cruzi growth-1 = blocks T. cruzi growth in NIH3T3 culture; T. cruzi beta-gal in NIH3T3, GalScreen luminescence, 90 h; inhibition, % at 8.34 µM; 5.9% of 77,000 active;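 active = mean inhibition above about 93%, with at least 55% of replicates each passing it, limit read from the data, passing the limit was not always enough; inconclusive = only one of those two conditions holds; inactive = neither condition holds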
KDM4C inh = KDM4C (human) demethylase inhibition | inhibition, % at 12.5 µM | GST-KDM4C 2-372, H3K9me3 peptide, LANCE TR-FRET | AID 720574 | 0.15% of 96,000 active;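 active = mean replicate inhibition above about 25%, with at least 55% of replicates also reaching it, limit read from the data, passing the limit was not always enough; inconclusive = only one of those two conditions met; inactive = neither condition met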
Target sequence (Q9H3R0 2-372 limits assumed): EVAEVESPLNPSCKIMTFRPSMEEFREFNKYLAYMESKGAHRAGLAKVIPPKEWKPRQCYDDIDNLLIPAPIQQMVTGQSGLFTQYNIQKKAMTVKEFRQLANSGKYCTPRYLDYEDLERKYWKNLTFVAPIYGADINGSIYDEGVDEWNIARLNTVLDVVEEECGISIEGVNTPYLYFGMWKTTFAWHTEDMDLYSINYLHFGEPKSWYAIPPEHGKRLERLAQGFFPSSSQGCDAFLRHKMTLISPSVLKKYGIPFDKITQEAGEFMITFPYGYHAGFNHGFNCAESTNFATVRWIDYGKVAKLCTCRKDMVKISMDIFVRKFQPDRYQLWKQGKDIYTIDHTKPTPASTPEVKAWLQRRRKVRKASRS
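Test system: N-terminal GST-fused human GASC-1 (KDM4C) fragment, residues 2-372; quantity: GASC-1 enzyme at 10 nM final in reaction; dosing: single dose; schedule: 30 min demethylation and 1 h detection at room temperature; signal: LANCE TR-FRET, excitation 340 nm, emissions 618 and 671 nm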
T cruzi growth-2 = inhibitors of T. cruzi proliferation; shares compounds with T cruzi growth-1; T. cruzi beta-gal in NIH3T3, GalScreen luminescence, 90 h; inhibition, % at 8.35 µM; AID 651739; 72% of 5,600 active;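 active = mean replicate inhibition above about 95% and at least 55% of replicates individually reaching it, limit read from the data; inconclusive = only one of the two criteria is met; inactive = neither criterion is met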
T cruzi growth-3 = blocks T. cruzi growth in NIH3T3 host cells. shares compounds with T cruzi growth-1. T. cruzi beta-gal in NIH3T3, GalScreen luminescence, 90 h. inhibition, % at 2.09 µM. 21% of 5,600 active. AID 651740;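 active = mean inhibition above about 95%, with at least 55% of replicates also reaching it, limit read from the data; inconclusive = meets just one of the two conditions; inactive = meets neither condition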;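 also: plate controls were neutral control median for no effect and positive control median for full effect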
NIH3T3 tox = kills mouse NIH/3T3 fibroblasts; shares compounds with T cruzi growth-1; NIH/3T3 viability, CellTiter-Glo ATP luminescence, 90 h; cytotoxicity (signal decrease), % at 8.35 µM; 14% of 5,600 active;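 active = mean signal decrease across replicates above about 35% based on untreated-well scatter, with enough replicates individually passing, limit read from the data; inconclusive = no rule stated though some were filed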;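 also: 0% = median of neutral control wells and 100% = median of positive control wells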
3T3 cytotox 2 = kills mouse NIH/3T3 fibroblasts; shares compounds with T cruzi growth-1; NIH/3T3 viability, CellTiter-Glo ATP luminescence, 90 h; 56% of 5,600 active; inhibition, % at 24.9 µM; AID 651744;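 active = mean loss of cell viability signal at or above a set limit, and enough replicates individually reaching it; inconclusive = meets only the mean limit or only the replicate share; inactive = meets neither condition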;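 also: 0% = median of neutral control wells and 100% = median of positive control wells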
Numbers without * were called inactive; ? = inconclusive; . = no result shown. The sample as a whole holds a higher share of hits than the screen did.

SMILES | IDH1 mut inh | T cruzi growth-1 | KDM4C inh | T cruzi growth-2 | T cruzi growth-3 | NIH3T3 tox | 3T3 cytotox 2
C/C=C/c1ccc([C@@H]2[C@@H](CO)N[C@@H]2CN(C)S(=O)(=O)c2ccccc2)cc1 | . | 13.5 | -2.9 | . | . | . | .
C[C@@H]1CCCCO[C@H](CN(C)C(=O)Nc2ccc(C(F)(F)F)cc2)[C@@H](C)CN([C@H](C)CO)C(=O)c2cc(N(C)C)ccc2O1 | 0.5 | 89.1 | -1.0 | . | . | . | .
Cc1ccc(-n2c(SCC(=O)Nc3ccccc3C)nc3nc4c(cc3c2=O)COC(C)(C)C4)cc1 | 0.5 | . | . | . | . | . | .
C[C@@H]1CN([C@H](C)CO)C(=O)c2cc(/C=C/c3ccccc3)cnc2O[C@@H]1CN(C)S(=O)(=O)c1ccccc1F | 1.6 | 83.6 | -3.7 | . | . | . | .
O=C(C[C@H]1CC[C@H]2[C@@H](COC[C@H](O)CN2Cc2cc(F)ccc2F)O1)N[C@H]1CCN(Cc2ccccc2)C1 | . | 123.8* | -0.3 | 105.7* | 72.3 | -20.1 | -1.0
COC(=O)c1cc2c(N)c(C(=O)OC)sc2nc1C(OC)OC | -0.9 | . | . | . | . | . | .
CC(=O)N(C)C[C@H]1[C@H](c2ccccc2)[C@@H](CO)N1C(=O)C1CCC1 | . | 100.7* | -0.9 | -41.6 | 20.8 | -22.5 | -8.1
O=C(COc1ccc(Cl)cc1Br)Nc1ccccc1C(=O)Nc1ccccc1 | -0.7 | . | . | . | . | . | .
O=C(CN1CCOCC1)N1CCCCN2[C@@H](CO)[C@H](c3ccc(-c4ccccc4F)cc3)[C@@H]2C1 | . | ? | -0.2 | 79.3 | 73.0 | -9.0 | -27.4
CCC(=O)N1CCCCN2[C@@H](CO)[C@H](c3ccc(C#Cc4cccnc4)cc3)[C@@H]2C1 | . | 77.5 | -0.7 | . | . | . | .
CN1C(=O)c2cc(NC(=O)C3CC3)ccc2OC[C@H]2O[C@H](CC(=O)NC3CCC3)CC[C@H]21 | . | -42.2 | -0.6 | . | . | . | .
C[C@@H]1CN([C@@H](C)CO)S(=O)(=O)c2ccc(-c3ccc(F)cc3)cc2O[C@H]1CN(C)C(=O)Nc1ccc(F)cc1 | 0.0 | ? | -0.4 | 93.1 | 6.7 | 23.9 | 55.7*
CNC[C@@H]1OCCCC[C@H](C)Oc2ccc(NS(=O)(=O)c3ccc(C)cc3)cc2C(=O)N([C@@H](C)CO)C[C@H]1C | . | 77.7 | -0.9 | . | . | . | .
O=C(NC1CCCC1)N1CCCCN2[C@@H](CO)[C@@H](c3ccc(-c4ccccc4)cc3)[C@@H]2C1 | . | ? | -0.6 | 98.4* | 57.0 | 13.0 | 102.8*
Cc1ncc(CO)c(/C=N/NC(=O)CCCCCCC(=O)Nc2ccccc2O)c1O | -0.2 | . | . | . | . | . | .
Cc1ccc(OCc2nc(N)nc(N(C)C)n2)cc1C | 0.3 | . | . | . | . | . | .
O=C(C[C@@H]1CC[C@H]2[C@@H](COC[C@H](O)CN2C(=O)Nc2cccc(Cl)c2)O1)NCc1ccccc1F | . | 119.3* | -0.7 | 60.6 | -20.1 | 3.9 | 23.8
O=C(N/N=C/c1cc(I)cc(I)c1O)c1ccccn1 | 0.4 | . | . | . | . | . | .
CC(=O)N1CCCCN2[C@@H](CO)[C@@H](c3ccc(-c4ccc(F)cc4)cc3)[C@@H]2C1 | . | 84.1 | 0.0 | . | . | . | .
COCc1nc2ccccc2n1CCOc1ccc(Br)cc1 | -0.9 | . | . | . | . | . | .
Cc1c(NC(=O)COc2cc(Cl)c(Cl)cc2Cl)cccc1-c1nc2ccccc2o1 | 0.1 | . | . | . | . | . | .
COCC#Cc1ccc([C@@H]2[C@H]3CN(Cc4cncnc4)CCCCN3[C@H]2CO)cc1 | . | 67.7 | 0.5 | . | . | . | .
CCCNC(=O)N(C)C[C@H]1Oc2cc(C#Cc3cccc(F)c3)ccc2S(=O)(=O)N([C@@H](C)CO)C[C@@H]1C | 3.8 | 116.2* | -1.2 | 111.7* | 49.3 | -4.2 | 66.3*
CS(=O)(=O)N(CC(=O)NC1CCCC1)c1ccc(Cl)cc1 | 0.6 | . | . | . | . | . | .
